Published values gathered from unrelated publications.
Protocols differ between the studies behind these lines.
Target: Activin receptor type-1-like (ACVRL1, Homo sapiens, UniProt P37023)

For `CN(C)c1nccc(-c2cnn3ncccc23)n1`, the remaining binding was 100% (binding; 1 µM).
`O=C(NCCCN1CCOCC1)c1ccc(Nc2nccc(-c3cc4ccccc4s3)n2)cc1` gave a remaining binding of 100% (binding, competition with immobilised ligand; 1 µM).
With `CN(C)CC#Cc1ccc(OCCCc2sc(N3CCc4cccc(C(=O)Nc5nc6ccccc6s5)c4C3)nc2C(=O)O)c(F)c1` the remaining binding was 82% (binding, competition with immobilised ligand; 1 µM).
With `FC(F)(F)Oc1cccc(-c2cnc3ccc(-c4ccncc4)nn23)c1` the remaining binding was 85% (cell-free assay, competition with immobilised ligand; 5 µM).
With `FC(F)(F)c1ccc2c(c1)nc(-c1cccnc1)n2C1CC1` the remaining binding was 100% (cell-free assay, competition with immobilised ligand; 1 µM).
The remaining binding of `COc1ncc2cc3ccccc3nc2c1C#N` is reported as 93% (binding, competition with immobilised ligand; 5 µM).
`COc1cc(-c2cn(C3CCc4c(F)cccc4N(CC(F)(F)F)C3=O)nn2)ccc1-n1cnc(C)c1` (stereo not shown) gave a remaining binding of 100% (cell-free assay, competition with immobilised ligand; 1 µM).
For `CN(C)c1nccc(-c2cnc3ncccn23)n1`, the remaining binding was 100% (binding; 1 µM).
`C=CC(=O)N1CCC(C(=O)NCC(=O)N2CCN(c3nc(-c4cnc(N)nc4C(F)F)nc(N4CCOCC4)n3)CC2)CC1` has a remaining binding of 92% (binding, competition with immobilised ligand; 1 µM).
`Cc1c[nH]c2nccc(Oc3c(F)cc(Nc4cc(Cl)nc(N)n4)cc3F)c12` has a remaining binding of 100% (cell-free assay, competition with immobilised ligand; 0.1 µM).
With `C[C@@H]1CCN(c2nccc(-c3cnn4ncccc34)n2)C1` the remaining binding was 100% (binding; 1 µM).
`Cc1cc(C)c(-n2ccn3nc(-c4cccnc4)cc23)cc1NC(=O)c1cc(C#N)cc(S(F)(F)(F)(F)F)c1` has a remaining binding of 78.9% (binding, competition with immobilised ligand; 0.1 µM).
With `CN(CCCC(F)(F)F)c1nccc(-c2cnn3ncccc23)n1` the remaining binding was 68% (binding; 1 µM).
The remaining binding of `O=C(c1ccc(Nc2nccc(-c3cc4ccccc4s3)n2)cc1)N1CCC(N2CCCC2)CC1` is reported as 100% (binding, competition with immobilised ligand; 1 µM).
With `COc1ccnn2ncc(-c3ccnc(N(C)C)n3)c12` the remaining binding was 100% (binding; 1 µM).
`NS(=O)(=O)c1cc(NC(=O)C2(c3ccccc3Cl)CC2)ccc1Oc1cccc(Cl)c1` has a remaining binding of 45% (binding, competition with immobilised ligand; 1 µM).
The remaining binding of `O=C(NCC1CCOCC1)c1n[nH]cc1NC(=O)c1c(F)cccc1F` is reported as 94% (binding, competition with immobilised ligand; 1 µM).
`CN(c1nccc(-c2cnn3ncccc23)n1)C1CC1` gave a remaining binding of 76% (binding; 1 µM).
For `Nc1ncc2c(n1)-c1c([nH]c3ccc(C#CC4CC4)cc13)CCCC2`, the remaining binding was 100% (binding, competition with immobilised ligand; 1 µM).
The remaining binding of `N[C@H]1CCN(c2nccc(-c3cnn4ncccc34)n2)C1` is reported as 97% (binding; 1 µM).
`CNC(=O)[C@@H]1CC[C@@H](n2c(-c3ccc4cnccc4c3)nc3ccc(C(=O)NCc4cccc(C(N)=O)c4)cc32)C1` has a remaining binding of 68% (binding, competition with immobilised ligand; 1 µM).
`O=C(NCCCN1CCOCC1)c1ccc(Nc2ncc(Cl)c(-c3ccc(Cl)s3)n2)cc1` has a remaining binding of 100% (binding, competition with immobilised ligand; 1 µM).
